ChEMBL document CHEMBL1137377, “Evaluation of azasterols as anti-parasitics” (J Med Chem, 2006)

How the values were obtained:
[1] = system: Trypanosoma brucei rhodesiense; test: Antitrypanosomal activity against Trypanosoma brucei rhodesiense trypomastigotes; assay type: functional; details: read-out: ED50 (the source's name)
Method in brief: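 Bloodstream-form STIB900 trypomastigotes grown in HMI-18 + 15% HIFCS at 37 °C, 5% CO2. Seeded at 2 × 10^5/mL onto drug dilutions (top 30 µg/mL) for 72 h. Alamar Blue read 5-6 h later by fluorescence (ex/em 530/585 nm). ED50 by curve fitting.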

Plasmodium falciparum [2] = test: Antimalarial activity against Plasmodium falciparum 3D7; assay type: functional, organism-based
Method in brief: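 Synchronized ring-stage 3D7 culture at 1% parasitemia in RPMI 1640, 5% hematocrit, 37 °C, 5% CO2. Top final drug concentration 30 µg/mL. After 24 h, (3H)-hypoxanthine added (0.2 µCi/well), then 48 h further incubation. Plates freeze/thawed and harvested, and hypoxanthine uptake counted. ED50 by curve fitting.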

KB = test: Cytotoxicity against KB cell line; assay type: functional; details: Homo sapiens, read-out: TD50 (the source's name)
Trypanosoma cruzi = test: Antitrypanosomal activity against Trypanosoma cruzi trypomastigotes in CD1 mouse macrophage; assay type: functional; details: read-out: ED50 (the source's name)
Method in brief: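 Starch-induced CD1 peritoneal macrophages plated at 4 × 10^5/mL, infected after 24 h with T. cruzi Tulahuan LAC-Z trypomastigotes. 24 h later, drug exposure for 3 days. ED50 by curve fitting.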

Leishmania donovani = test: Antileishmanial activity against Leishmania donovani amastigotes in CD1 mouse macrophage; assay type: functional, organism-based; details: read-out: ED50 (the source's name)
Method in brief: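 Peritoneal macrophages from starch-induced CD1 mice, kept 24 h in RPMI1640 + 10% HIFCS at 37 °C, 5% CO2. Infected with L. donovani MHOM/ET/67/L82 amastigotes from hamster spleen at 5 parasites:1 macrophage. After 24 h, drug exposure for 5 days, overlay replaced day 3. Top concentration 30 µg/mL, quadruplicate. Slides methanol-fixed, Giemsa-stained, counted microscopically. ED50 by curve fitting.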

Plasmodium falciparum [3] = test: Antimalarial activity against Plasmodium falciparum K1; assay type: functional, organism-based; details: read-out: ED50 (the source's name)
[4] = read-out: ED50 (the source's name)

| EC50 [1] [µM] | EC50 (Plasmodium falciparum [2]; [4]) [µM] | EC50 (Trypanosoma cruzi) [µM] | EC50 (Leishmania donovani) [µM] | EC50 (Plasmodium falciparum [3]) [µM] | EC50 (Plasmodium falciparum [2]; read-out: EC50) [µM] | SMILES | CC50 (KB) [µM] |
| --- | --- | --- | --- | --- | --- | --- | --- |
| 10.4 | > 65 | 11.4 | > 65 |  |  | C[C@H](C(=O)NCCCCCC(=O)O)[C@H]1CC[C@H]2C3CC=C4C[C@@H](O)CC[C@]4(C)[C@H]3CC[C@]12C (some centres undefined) | 303 |
| > 56 | 36.6 | < 2.08 |  | 38.1 |  | C[C@H](CNCC[C@H](NC(=O)OC(C)(C)C)C(=O)O)[C@H]1CC[C@H]2C3CC=C4C[C@@H](O)CC[C@]4(C)[C@H]3CC[C@]12C (some centres undefined) | > 563 |
| > 50 | 16.7 | 9.52 |  | 6.29 |  | C[C@H](CNCCCC[C@H](NC(=O)OCc1ccccc1)C(=O)O)[C@H]1CC[C@H]2C3CC=C4C[C@@H](O)CC[C@]4(C)[C@H]3CC[C@]12C (some centres undefined) | > 504 |
| > 77 | > 77 | > 77 | > 77 |  |  | C[C@H](CNCC(=O)O)[C@H]1CC[C@H]2C3CC=C4C[C@@H](O)CC[C@]4(C)[C@H]3CC[C@]12C (some centres undefined) | > 770 |
| 30.1 | > 70 | 66.2 | > 70 |  |  | C[C@H](CNCCCCC(=O)O)[C@H]1CC[C@H]2C3CC=C4C[C@@H](O)CC[C@]4(C)[C@H]3CC[C@]12C (some centres undefined) | > 695 |
| 55.2 | > 62 | > 62 | > 62 |  |  | CC(=O)O[C@H]1CC[C@@]2(C)C(=CCC3[C@@H]4CC[C@H]([C@H](C)CNCCCCCC(=O)O)[C@@]4(C)CC[C@@H]32)C1 (some centres undefined) | 433 |
| 47.6 | > 65 | 44.9 | > 65 |  |  | C[C@H](CNCCCCCCC(=O)O)[C@H]1CC[C@H]2C3CC=C4C[C@@H](O)CC[C@]4(C)[C@H]3CC[C@]12C (some centres undefined) | 72 |
| > 67 | > 67 | 56.3 | 54.5 |  |  | C[C@H](CNCCCCCC(=O)O)[C@H]1CC[C@H]2C3CC=C4C[C@@H](O)CC[C@]4(C)[C@H]3CC[C@]12C (some centres undefined) | > 673 |
| 0.01 | 3.4 | > 24 | > 40 |  |  | CC(=O)O[C@H]1CC[C@@]2(C)C(=CCC3[C@@H]4CC[C@H]([C@H](C)C(=O)NCCCC[C@H](NC(=O)OCc5ccccc5)C(=O)OCc5ccccc5)[C@@]4(C)CC[C@@H]32)C1 (some centres undefined) | > 400 |
| 54.6 | > 65 | 12.6 | > 65 |  |  | CC(=O)O[C@H]1CC[C@@]2(C)C(=CCC3[C@@H]4CC[C@H]([C@H](C)CNCCCC(=O)O)[C@@]4(C)CC[C@@H]32)C1 (some centres undefined) | 505 |
| 0.033 | 7.37 | 20.5 | 21.9 |  |  | COC(=O)CCCCCNC[C@@H](C)[C@H]1CC[C@H]2C3CC=C4C[C@@H](OC(C)=O)CC[C@]4(C)[C@H]3CC[C@]12C (some centres undefined) | 15.6 |
| 14.4 | 56.5 | 47.3 | > 72 |  |  | C[C@H](CNCCCC(=O)O)[C@H]1CC[C@H]2C3CC=C4C[C@@H](O)CC[C@]4(C)[C@H]3CC[C@]12C (some centres undefined) | 451 |
| 2.32 | > 63 | 34.5 | > 63 |  |  | C[C@H](C(=O)NCCCCCCC(=O)O)[C@H]1CC[C@H]2C3CC=C4C[C@@H](O)CC[C@]4(C)[C@H]3CC[C@]12C (some centres undefined) | 252 |
| 0.431 | > 62 | 6.5 | 25.8 |  |  | C[C@H](C(=O)NCCCCCCCC(=O)O)[C@H]1CC[C@H]2C3CC=C4C[C@@H](O)CC[C@]4(C)[C@H]3CC[C@]12C (some centres undefined) | 377 |
| 0.025 | 3.49 | 53.5 | 9.5 |  |  | COC(=O)CCCCCCNC[C@@H](C)[C@H]1CC[C@H]2C3CC=C4C[C@@H](OC(C)=O)CC[C@]4(C)[C@H]3CC[C@]12C (some centres undefined) | 11.2 |
| 1.7 | > 47 | > 47 | > 47 |  |  | CC(=O)O[C@H]1CC[C@@]2(C)C(=CCC3[C@@H]4CC[C@H]([C@H](C)C(=O)NCCC[C@H](NC(=O)OCc5ccccc5)C(=O)O)[C@@]4(C)CC[C@@H]32)C1 (some centres undefined) | 147 |

| EC50 [1] [µM] | EC50 (Plasmodium falciparum [2]; [4]) [µM] | EC50 (Trypanosoma cruzi) [µM] | EC50 (Leishmania donovani) [µM] | EC50 (Plasmodium falciparum [3]) [µM] | EC50 (Plasmodium falciparum [2]; read-out: EC50) [µM] | SMILES | CC50 (KB) [µM] |
| --- | --- | --- | --- | --- | --- | --- | --- |
| 5.05 | 7.53 | < 2.57 |  | 1.95 |  | COC(=O)CCCNC[C@@H](C)[C@H]1CC[C@H]2C3CC=C4C[C@@H](O)CC[C@]4(C)[C@H]3CC[C@]12C (some centres undefined) | 1.55 |
| 0.619 | 0.839 | 1.71 |  | 0.069 |  | CC(=O)O[C@H]1CC[C@@]2(C)C(=CCC3[C@@H]4CC[C@H]([C@H](C)CNCCCC[C@H](NC(=O)OCc5ccccc5)C(=O)OCc5ccccc5)[C@@]4(C)CC[C@@H]32)C1 (some centres undefined) | 29.8 |
| 0.753 | 0.799 | < 1.71 |  | 0.215 |  | COC(=O)[C@H](CCCCNC[C@@H](C)[C@H]1CC[C@H]2C3CC=C4C[C@@H](OC(C)=O)CC[C@]4(C)[C@H]3CC[C@]12C)NC(=O)OCc1ccccc1 (some centres undefined) | 5.35 |
| 0.098 | 2.64 | 28.7 | 14.8 |  |  | COC(=O)CCCCCCCNC[C@@H](C)[C@H]1CC[C@H]2C3CC=C4C[C@@H](OC(C)=O)CC[C@]4(C)[C@H]3CC[C@]12C (some centres undefined) | 10 |
| 0.308 | 0.349 | 2.64 |  | 0.062 |  | COC(=O)CCCCCCCNC[C@@H](C)[C@H]1CC[C@H]2C3CC=C4C[C@@H](O)CC[C@]4(C)[C@H]3CC[C@]12C (some centres undefined) | 6.17 |
| 10.6 | > 63 | 38.4 | 26.4 |  |  | C[C@H](CNCCCCCCCC(=O)O)[C@H]1CC[C@H]2C3CC=C4C[C@@H](O)CC[C@]4(C)[C@H]3CC[C@]12C (some centres undefined) | > 633 |
| 2.15 | 1.31 | < 2.41 |  | 0.5 |  | COC(=O)CCCCCNC[C@@H](C)[C@H]1CC[C@H]2C3CC=C4C[C@@H](O)CC[C@]4(C)[C@H]3CC[C@]12C (some centres undefined) | 6.09 |
| 4.91 | 40.6 | < 2.75 |  | 22.2 |  | COC(=O)CNC[C@@H](C)[C@H]1CC[C@H]2C3CC=C4C[C@@H](O)CC[C@]4(C)[C@H]3CC[C@]12C (some centres undefined) | 45 |
| 7.85 | > 67 | 32.9 | > 67 |  |  | C[C@H](C(=O)NCCCCC(=O)O)[C@H]1CC[C@H]2C3CC=C4C[C@@H](O)CC[C@]4(C)[C@H]3CC[C@]12C (some centres undefined) | 561 |
| 49.8 |  | 39.8 | 29.2 |  | 45.6 | C[C@H](C(=O)NCCCC(=O)O)[C@H]1CC[C@H]2C3CC=C4C[C@@H](O)CC[C@]4(C)[C@H]3CC[C@]12C (some centres undefined) | 616 |
| 0.55 |  | 11.2 | 25 |  |  | COC(=O)[C@@H](N)CCCCNC(=O)[C@@H](C)[C@H]1CC[C@H]2C3CC=C4C[C@@H](O)CC[C@]4(C)[C@H]3CC[C@]12C (some centres undefined) | 42 |
| 0.012 | 15.4 | 24.7 | 3.19 |  |  | COC(=O)CCCNC[C@@H](C)[C@H]1CC[C@H]2C3CC=C4C[C@@H](OC(C)=O)CC[C@]4(C)[C@H]3CC[C@]12C (some centres undefined) | 19.2 |
| 0.302 | > 65.3 | 28.9 | 22.8 |  |  | COC(=O)CCNC[C@@H](C)[C@H]1CC[C@H]2C3CC=C4C[C@@H](OC(C)=O)CC[C@]4(C)[C@H]3CC[C@]12C (some centres undefined) | 17.4 |
| 34.3 |  | > 56 | > 56 |  |  | C[C@H](C(=O)NC[C@H](NC(=O)OC(C)(C)C)C(=O)O)[C@H]1CC[C@H]2C3CC=C4C[C@@H](O)CC[C@]4(C)[C@H]3CC[C@]12C (some centres undefined) | 109 |
| 0.032 | 8.65 | 11.7 | > 62 |  |  | COC(=O)CCCCNC[C@@H](C)[C@H]1CC[C@H]2C3CC=C4C[C@@H](OC(C)=O)CC[C@]4(C)[C@H]3CC[C@]12C (some centres undefined) | 26.1 |
| > 55 |  | 11.2 | > 55 |  |  | C[C@H](C(=O)NCC[C@H](NC(=O)OC(C)(C)C)C(=O)O)[C@H]1CC[C@H]2C3CC=C4C[C@@H](O)CC[C@]4(C)[C@H]3CC[C@]12C (some centres undefined) | 1270 |

| SMILES | EC50 [1] [µM] | EC50 (Plasmodium falciparum [2]; [4]) [µM] | EC50 (Trypanosoma cruzi) [µM] | EC50 (Leishmania donovani) [µM] | EC50 (Plasmodium falciparum [3]) [µM] | EC50 (Plasmodium falciparum [2]; read-out: EC50) [µM] | CC50 (KB) [µM] |
| --- | --- | --- | --- | --- | --- | --- | --- |
| COc1cc([C@@H]2c3cc4c(cc3[C@H](O)[C@H]3COC(=O)[C@H]23)OCO4)cc(OC)c1OC [PODOFILOX] |  |  |  |  | 0.1 |  | 0.001 |
